Results on 22 molecules are retold here after ChEMBL document CHEMBL1149130, “Synthesis and biological evaluation of novel chloroethylaminoanthraquinones with potent cytotoxic activity against cisplatin-resistant tumor cells” (J Med Chem, 2004).

The species entered for one test is Homo sapiens. As to the kind of experiment: Resistance factor (IC50 in the resistant cell line/IC50 in the parent cell line). The test is classed as functional.
For test [1], the system named is CH1. Kind of test: Growth inhibition against CH-1 wild-type ovarian cell lines. Type of test: functional, cell-based. The conditions noted are these: Homo sapiens. The procedure, abridged:
(§1)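 Cells in exponential growth (5 × 10⁴ cells/mL) were exposed to compound freshly dissolved in DMSO for 24 h at 37 °C. Drug medium was then replaced with fresh medium, followed by 3 days of growth. Viability was read by sulforhodamine B staining. IC50 is the concentration giving a 50% reduction in SRB colour formation.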

The test system of test [2] is CH1. Kind of test: Growth inhibition against CH-1 cisplatin resistant wild-type ovarian cell lines. The test is classed as functional, cell-based, Homo sapiens. In short, it runs like this:
as §1

The test system of test [3] is A2780. As to the kind of experiment: Growth inhibition against A2780 cisplatin resistant wild-type ovarian cell lines. As to conditions: Homo sapiens. Type of test: functional, cell-based. In short, it runs like this: as §1
Test [4] deals with A2780. As to the kind of experiment: Growth inhibition against A2780 wild-type ovarian cell lines. The test is classed as functional, cell-based. The conditions noted are these: Homo sapiens. The procedure, abridged: as §1
The test system of test [5] is SK-OV-3. As to the kind of experiment: Growth inhibition against SKOV3 wild-type ovarian cell lines. Type of test: functional, cell-based. The conditions noted are these: Homo sapiens. In short, it runs like this:
as §1

For test [6], the system named is CH1. Kind of test: Compound was evaluated for growth inhibition against CH1cisR wild-type ovarian cell lines. The conditions noted are these: Homo sapiens. Type of test: functional, cell-based. The procedure, abridged: (§2)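 Cells kept as in earlier work; exponentially growing cultures (5 × 10⁴ cells/mL) given compound freshly dissolved in DMSO, 24 h at 37 °C. Drug medium then replaced with fresh medium, followed by 3 day growth. Viability by sulforhodamine B staining; IC50 taken as concentration giving 50% reduction in SRB colour formation.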

The test system of test [7] is SK-OV-3. Kind of test: Compound was evaluated for growth inhibition against SKOV3 wild-type ovarian cell lines. The test is classed as functional, cell-based. The conditions noted are these: Homo sapiens. The procedure, abridged: as §2

For orientation: IC50 means the concentration that gives 50% inhibition. For the molecule `O=C1c2ccccc2C(=O)c2c(NCCCN(CCCl)CCCl)ccc(NCCCN(CCCl)CCCl)c21`, the RF in the test filed under Homo sapiens turned out to be 3.7. Moreover, the IC50 in the test on CH1 [1] turned out to be 30 nM; with CH1 [2] (Homo sapiens, CH1), 110 nM; in the test with A2780 [3], 52 nM; with A2780 [4], 31 nM; with SK-OV-3 [5] it was 190 nM.
Consider `CN(CCO)CCNc1cccc2c1C(=O)c1ccccc1C2=O`, for which the RF in the test filed under Homo sapiens amounted to 1; in the test filed under Homo sapiens (Homo sapiens) it was 1.2. In addition, the IC50 in the test on CH1 [1] came out at 2900 nM; in the test with CH1 [2] (Homo sapiens, CH1), 2800 nM; in the test with A2780 [3], 4200 nM; with A2780 [4], 3400 nM; with SK-OV-3 [5], 13000 nM.
For the molecule `CN(CCCl)CCNc1ccc(NCCN(C)CCCl)c2c1C(=O)c1c(O)ccc(O)c1C2=O`, the values for the RF in the test listed under Homo sapiens and in the test listed under Homo sapiens (Homo sapiens) were 1.9 and 2.7, respectively. Also, the IC50 in the test with CH1 [1] worked out at 7 nM; with CH1 [2] (Homo sapiens, CH1) it was 14 nM; in the test on A2780 [3], 24 nM; in the test with A2780 [4], 9 nM; in the test on SK-OV-3 [5], 100 nM.
For the molecule `O=C1c2c(O)ccc(O)c2C(=O)c2c(NCCN(CCCl)CCCl)ccc(NCCN(CCCl)CCCl)c21`, the RF is 2 in the test filed under Homo sapiens and 1.4 in the test listed under Homo sapiens (Homo sapiens). The IC50 with CH1 [1] worked out at 54 nM; with CH1 [2] (Homo sapiens, CH1) it was 110 nM; in the test with A2780 [3], 170 nM; in the test with A2780 [4] it was 120 nM; in the test on SK-OV-3 [5], 1450 nM.
As to `O=C1c2ccccc2C(=O)c2c(NCCN(CCO)CCO)ccc(NCCN(CCO)CCO)c21`, the RF turned out to be 0.8 in the test listed under Homo sapiens and 1.1 in the test filed under Homo sapiens (Homo sapiens). In addition, the IC50 in the test on CH1 [1] turned out to be 3900 nM; with A2780 [3], 3500 nM; in the test on CH1 [6] it was 3300 nM; in the test on SK-OV-3 [7], 18000 nM; in the test on A2780 [4] it was 3300 nM.
For `O=C1c2ccccc2C(=O)c2c(NCCCN(CCCl)CCCl)cccc21`, the RF is 2.9 in the test filed under Homo sapiens and 1.6 in the test listed under Homo sapiens (Homo sapiens). Further, the IC50 with CH1 [1] is 185 nM; with CH1 [2] (Homo sapiens, CH1), 550 nM; in the test with A2780 [3], 640 nM; in the test on A2780 [4], 410 nM; with SK-OV-3 [5], 1900 nM.
On to `CN(CCCl)CCNc1cccc2c1C(=O)c1ccccc1C2=O`, for which the RF in the test listed under Homo sapiens is 1.2; in the test filed under Homo sapiens (Homo sapiens), 1.7. Besides, the IC50 in the test on CH1 [1] worked out at 2500 nM; in the test on CH1 [2] (Homo sapiens, CH1) it was 3100 nM; in the test on A2780 [3] it was 8000 nM; with A2780 [4], 4600 nM; in the test on SK-OV-3 [5], 13500 nM.
With `CN(CCO)CCCNc1cccc2c1C(=O)c1ccccc1C2=O`, the figures for the RF in the test listed under Homo sapiens and in the test listed under Homo sapiens (Homo sapiens) were 1 and 1.1, respectively. In addition, the IC50 is 2600 nM in the test on CH1 [1]; 2600 nM with CH1 [2] (Homo sapiens, CH1); 3300 nM in the test on A2780 [3]; 3100 nM in the test with A2780 [4]; 11500 nM in the test with SK-OV-3 [5].
Regarding `CN(CCO)CCNc1ccc(NCCN(C)CCO)c2c1C(=O)c1ccccc1C2=O`, the RF in the test listed under Homo sapiens was 1.2; in the test filed under Homo sapiens (Homo sapiens) it was 0.8. For the same molecule, the IC50 in the test with CH1 [1] amounted to 680 nM; in the test with CH1 [2] (Homo sapiens, CH1), 800 nM; with A2780 [3] it was 580 nM; with A2780 [4] it was 720 nM; with SK-OV-3 [5] it was 3300 nM.
As for `O=C1c2c(O)ccc(O)c2C(=O)c2c(NCCCN(CCO)CCO)ccc(NCCCN(CCO)CCO)c21`, the RF in the test listed under Homo sapiens came out at 1.3; in the test filed under Homo sapiens (Homo sapiens) it was 1.1. Moreover, the IC50 in the test on CH1 [1] came out at 580 nM; in the test with CH1 [2] (Homo sapiens, CH1) it was 780 nM; with A2780 [3], 740 nM; in the test on A2780 [4] it was 680 nM; in the test on SK-OV-3 [5] it was 2450 nM.
In the case of `CN(CCCl)CCNc1ccc(NCCN(C)CCCl)c2c1C(=O)c1ccccc1C2=O`, the RF is 1.3 in the test filed under Homo sapiens and 2.6 in the test listed under Homo sapiens (Homo sapiens). Moreover, the IC50 with CH1 [1] was 110 nM; in the test with CH1 [2] (Homo sapiens, CH1) it was 145 nM; with A2780 [3], 355 nM; with A2780 [4] it was 135 nM; in the test on SK-OV-3 [5] it was 770 nM.
For the molecule `CN(C)CCNc1ccc(NCCN(CCO)CCO)c2c1C(=O)c1c(O)ccc(O)c1C2=O`, the figures for the RF in the test listed under Homo sapiens and in the test filed under Homo sapiens (Homo sapiens) were 1.6 and 1, respectively. Besides, the 50% inhibitory concentration (IC50) worked out at 30 nM in the test on CH1 [1]; 46 nM in the test with CH1 [2] (Homo sapiens, CH1); 13 nM with A2780 [3]; 13 nM in the test with A2780 [4]; 260 nM in the test with SK-OV-3 [5].
Turning to `CN(CCO)CCNc1ccc(NCCN(C)CCO)c2c1C(=O)c1c(O)ccc(O)c1C2=O`, in the test filed under Homo sapiens, the RF amounted to 2.6. Besides, the IC50 in the test on CH1 [1] was found to be 8 nM; in the test with CH1 [2] (Homo sapiens, CH1) it was 22 nM; in the test with A2780 [3], 4 nM; in the test with A2780 [4] it was 4 nM; in the test on SK-OV-3 [5], 11000 nM.
With `O=C1c2ccccc2C(=O)c2c(NCCCN(CCO)CCO)ccc(NCCCN(CCO)CCO)c21`, the RF was found to be 1.1 in the test listed under Homo sapiens and 1 in the test listed under Homo sapiens (Homo sapiens). Further, the IC50 is 2200 nM in the test on CH1 [1]; 3400 nM in the test with A2780 [3]; 2400 nM in the test with CH1 [6]; 6700 nM with SK-OV-3 [7]; 3500 nM with A2780 [4].
Take `CN(CCCl)CCCNc1cccc2c1C(=O)c1ccccc1C2=O`: the RF in the test listed under Homo sapiens is 0.9; in the test listed under Homo sapiens (Homo sapiens), 1. Besides, the IC50 turned out to be 1440 nM with CH1 [1]; 1300 nM with CH1 [2] (Homo sapiens, CH1); 2700 nM in the test on A2780 [3]; 2700 nM in the test with A2780 [4]; 10800 nM with SK-OV-3 [5].
Consider `O=C1c2ccccc2C(=O)c2c(NCCN(CCCl)CCCl)ccc(NCCN(CCCl)CCCl)c21`, for which the values for the RF in the test filed under Homo sapiens and in the test listed under Homo sapiens (Homo sapiens) were 1.2 and 1.9, respectively. In addition, the IC50 in the test on CH1 [1] was found to be 78 nM; with CH1 [2] (Homo sapiens, CH1), 92 nM; in the test with A2780 [3], 96 nM; in the test on A2780 [4], 51 nM; in the test with SK-OV-3 [5], 860 nM.
`CN(C)CCNc1ccc(NCCN(CCCl)CCCl)c2c1C(=O)c1c(O)ccc(O)c1C2=O`: the RF in the test filed under Homo sapiens was 1; in the test filed under Homo sapiens (Homo sapiens), 1.2. The IC50 is 18 nM in the test with CH1 [1]; 19 nM in the test on CH1 [2] (Homo sapiens, CH1); 19 nM in the test with A2780 [3]; 16 nM in the test on A2780 [4]; 155 nM in the test on SK-OV-3 [5].
On to `CN(C)CCNc1ccc(NCCN(C)CCO)c2c1C(=O)c1c(O)ccc(O)c1C2=O`, for which the figures for the RF in the test listed under Homo sapiens and in the test filed under Homo sapiens (Homo sapiens) were 1.9 and 1, respectively. The IC50 is 24 nM in the test on CH1 [1]; 45 nM with CH1 [2] (Homo sapiens, CH1); 5 nM in the test on A2780 [3]; 5 nM with A2780 [4]; 300 nM with SK-OV-3 [5].
Take `O=C1c2c(O)ccc(O)c2C(=O)c2c(NCCN(CCO)CCO)ccc(NCCN(CCO)CCO)c21`: the RF is 1.2 in the test filed under Homo sapiens and 1.4 in the test listed under Homo sapiens (Homo sapiens). The IC50 in the test with CH1 [1] stood at 300 nM; in the test with CH1 [2] (Homo sapiens, CH1), 370 nM; in the test with A2780 [3], 115 nM; in the test on A2780 [4], 82 nM; in the test with SK-OV-3 [5] it was 1500 nM.
For the molecule `O=C1c2c(O)ccc(O)c2C(=O)c2c(NCCCN(CCCl)CCCl)ccc(NCCCN(CCCl)CCCl)c21`, the RF in the test filed under Homo sapiens (Homo sapiens) was 1.4. For the same molecule, the IC50 is 25 nM in the test on CH1 [1]; 35 nM with CH1 [2] (Homo sapiens, CH1); 38 nM in the test with A2780 [3]; 28 nM with A2780 [4]; 185 nM in the test with SK-OV-3 [5].
`O=C(O)CCCc1ccc(N(CCCl)CCCl)cc1` [CHLORAMBUCIL]: in the test filed under Homo sapiens, the RF was determined as 2.4. Also, the IC50 with CH1 [1] was found to be 3300 nM; in the test on CH1 [2] (Homo sapiens, CH1), 7900 nM; with A2780 [3], 52500 nM; with SK-OV-3 [5], 35000 nM.
For the molecule CISPLATIN, inhibition in the test on CH1 [2] (ch1) was half-maximal at 650 nM (IC50).
